Most compounds without a hit are left out; they make up all but 3.5% or so of the library.
MrgX1 antag: human MrgX1 receptor antagonism, primary screen. Q96LB2. MRGX1-HEK293 calcium flux, Fluo-4, BAM8-22 antagonism; hits give low values. AID 588676. actives 1.3% (n = 310,000). B-score at 10 µM;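 active = calcium-response B-score plate-corrected more than 3 library SD below zero, starting fluorescence within 5 deviations, no agonist response on first addition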;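 note: peak minus trough fluorescence over baseline after final BAM8-22 challenge near maximal dose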
Target sequence (Q96LB2 whole entry, looked up): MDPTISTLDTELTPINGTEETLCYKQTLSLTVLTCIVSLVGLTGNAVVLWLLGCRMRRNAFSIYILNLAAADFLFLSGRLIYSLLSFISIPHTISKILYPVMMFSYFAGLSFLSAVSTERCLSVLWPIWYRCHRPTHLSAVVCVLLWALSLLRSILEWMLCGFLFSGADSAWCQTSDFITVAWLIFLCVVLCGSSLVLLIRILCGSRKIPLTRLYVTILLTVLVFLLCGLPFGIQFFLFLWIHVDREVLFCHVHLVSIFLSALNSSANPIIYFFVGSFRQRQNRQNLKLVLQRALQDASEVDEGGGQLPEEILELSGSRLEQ
RGS4 pot: potentiators or activators of RGS4; HEK293 M3R/inducible RGS4, carbachol calcium flux Fluo4; hits give low values; B-score at 10 µM; actives 0.92% (n = 310,000);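 active = B-score of the integrated calcium signal more than 4 SD below the library mean, with starting fluorescence not abnormally high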;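 note: negative B-score means reduced calcium response which marks RGS4 activation or potentiation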
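Assay system: Inducible-RGS4 HEK293 cells carrying M3 receptor | Schedule: Compound preincubation 20 min at room temperature before agonist | Signal: Kinetic calcium fluorescence imaging with Fluo4-AM dye, 2 µM | Read-out basis: B score from integrated fluorescence ratio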
MrgX1 allo act: allosterically activates human MrgX1 receptor signaling; Q96LB2; MrgX1-HEK293, Fluo-4 calcium flux, FDSS; hits give high values; AID 588675; actives 0.63% (n = 310,000); B-score at 10 µM;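 active = plate-corrected calcium response at least 3 library SD above typical, normal starting fluorescence, not activating the receptor alone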;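 note: compound read alongside a low EC10 to EC30 dose of BAM8-22 agonist; peak minus trough fluorescence over baseline measured at the second addition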
MrgX1 ag: agonists of human MrgX1 receptor; B-score at 10 µM; AID 588627; MrgX1-HEK293 cells, Fluo-4 calcium fluorescence, agonist mode; hits give high values; actives 0.44% (n = 310,000); Q96LB2;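 active = calcium response B-score plate-corrected fluorescence ratio at least 3 library SD, with starting fluorescence B-score inside 5 SD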
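Material – MrgX1-expressing HEK293 cells · Input – 15,000 cells seeded per well · Dosing – compound as first of three additions · Times – overnight seeding, then 1 h dark dye loading · Measured by – kinetic Fluo-4 NW fluorescence of intracellular calcium · Read-out – B-scored fluorescence response ratio · Benchmarks – positive and negative control wells on each plate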
RGS4 block: human RGS4 inhibition; P49798; HEK293 M3R/RGS4 inducible, Fluo-4 calcium flux; hits give high values; triggered by carbachol at its EC20; B-score at 10 µM; actives 0.45% (n = 310,000); AID 463165;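 active = B-score, a plate-corrected calcium signal, over three deviations above library mean, with baseline fluorescence within five deviations of library mean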;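 note: RGS4 expression induced by doxycycline in cells with stable M3 receptor; B-score is computed from the integrated fluorescence ratio over baseline after carbachol; higher B-score means a larger calcium signal and so more RGS4 inhibition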
Target sequence (P49798 whole entry, looked up): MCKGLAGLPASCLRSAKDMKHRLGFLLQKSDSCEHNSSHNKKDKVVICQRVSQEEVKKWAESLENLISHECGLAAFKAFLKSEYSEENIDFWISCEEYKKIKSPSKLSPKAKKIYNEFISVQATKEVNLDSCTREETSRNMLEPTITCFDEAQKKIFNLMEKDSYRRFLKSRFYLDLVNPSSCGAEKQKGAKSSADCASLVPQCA
RGS4 inh valid: RGS4 inhibitor validation. actives 65% (n = 1,700). calcium response, % at 10 µM. shares compounds with RGS4 block. HEK293 M3R/RGS4, carbachol calcium Fluo-4 fluorescence; carbachol added at its EC20; 0 = buffer wells, 100 = carbachol control;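 active = duplicate-averaged calcium response above the buffer-only control mean plus 5 SD of those controls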;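 note: integrated fluorescence ratio F max minus min over baseline F0; higher response in RGS4-induced cells means RGS4 inhibition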
RGS4 uninduced: non-induced cell nonspecific activity of RGS4 inhibitors; shares compounds with RGS4 block; HEK293 M3R non-induced, carbachol calcium Fluo-4; submaximal (EC20) carbachol stimulus; buffer wells 0%, carbachol control wells 100%; activity (percent), % at 10 µM; actives 20% (n = 1,900); AID 493000; call rule not given here;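 note: RGS4 induction absent so cells express M3R without RGS4; higher means more calcium signal and flags a non-specific hit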
RGS4 inh ctr2: signal in non-induced cells without carbachol, RGS4 inhibitor counter-screen; shares compounds with RGS4 block; HEK293 M3R/RGS4 non-induced, Fluo-4 calcium, no carbachol; normalised: buffer wells 0%, carbachol wells 100%; calcium response (agonist-mode artifact), % at 10 µM; actives 22% (n = 1,900); AID 493001;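 active = duplicate-averaged calcium rise in uninduced cells above buffer wells' mean plus 5 SD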
MrgX1 ag reconf: confirmation of human MrgX1 receptor agonists | shares compounds with MrgX1 ag | MrgX1-HEK293, Fluo-4 calcium fluorescence, FDSS | actives 78% (n = 600) | activation, % at 10 µM;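 active = calcium signal rise, corrected for plate position, at least 3 library SD high, with starting brightness within 5 such deviations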
MrgX1 PAM conf: confirmation of human MrgX1 receptor positive allosteric modulators | MrgX1-HEK293, Fluo-4 calcium fluorescence, FDSS | activation (ratio percentage), % at 10 µM | actives 13% (n = 1,200) | shares compounds with MrgX1 allo act;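 active = ratio at least 3 SD above the weak peptide control, stable starting fluorescence, no direct agonism earlier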;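 note: compound followed by low BAM8-22 agonist challenge near EC20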
MrgX1 ant reconf: confirmation of human MrgX1 receptor antagonists; shares compounds with MrgX1 antag; MrgX1-HEK293, BAM8-22 calcium flux, Fluo-4; hits give low values; remaining BAM8-22 calcium response % of control (hits give low values), % at 10 µM; actives 19% (n = 2,300);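 active = remaining agonist calcium response no higher than 100% minus 3 SD of agonist-only control wells, with starting fluorescence near control levels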;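 note: agonist BAM8-22 given at a near maximal EC90 to ECmax level; peak minus minimum fluorescence divided by baseline after agonist addition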
HEK293 Ca flux: MrgX1 antagonist counter-screen hit in parental HEK293 cells | Fluo-4 calcium fluorescence, FDSS | actives 2% (n = 4,000) | fluorescence ratio F(max-min)/F0 at 10 µM | shares compounds with MrgX1 antag;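 active = duplicate-averaged calcium fluorescence ratio at least three times the standard deviation of buffer wells, a nonspecific response in parental cells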
HEK293 Ca counter: MrgX1 allosteric activator counter-screen hit in parental HEK293 cells | shares compounds with MrgX1 antag | parental HEK293 calcium flux, Fluo-4 fluorescence ratio; hits give high values | fluorescence ratio F(max-min)/F0 at 10 µM | actives 0.4% (n = 4,000);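 active = calcium fluorescence ratio, averaged over duplicates, at least 3 SD of the buffer-well ratio, meaning a nonspecific response in receptor-free cells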;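 note: untransfected parental HEK293 lacking MrgX1 used as counterscreen for MrgX1 allosteric activators; fluorescence change taken during the second addition on a kinetic imager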
HEK293 Ca cntr2: activity in parental HEK293 cells lacking MrgX1 receptor. shares compounds with MrgX1 antag. Fluo-4 calcium fluorescence (FDSS); hits give high values. fluorescence ratio F(max-min)/F0 at 10 µM. actives 8.7% (n = 4,000). AID 624115;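 active = calcium fluorescence ratio at least three times the spread of buffer wells, meaning a non-specific response in parental cells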
Numbers without * were called inactive; i = inactive; nt = no result shown.

SMILES	MrgX1 antag	RGS4 pot	MrgX1 allo act	MrgX1 ag	RGS4 block	RGS4 inh valid	RGS4 uninduced	RGS4 inh ctr2	MrgX1 ag reconf	HEK293 Ca flux	HEK293 Ca counter	HEK293 Ca cntr2	others
CCc1nn(C)c2c(=O)c(=O)c2n(C)[nH]1	i	i	i	i	i	nt	nt	nt	nt	nt	nt	nt
Cc1ccc(/C=C2\SC(=S)N(/N=C/c3cc([N+](=O)[O-])ccc3O)C2=O)o1	i	i	i	i	i	nt	nt	nt	nt	nt	nt	nt
COc1cc(CNc2ccc(N3CCCC3)cc2)cc(Cl)c1OC	-6.1*	i	i	i	i	nt	33%*	i	nt	i	i	i	MrgX1 ant reconf=i
CCOC(=O)C(=O)C1=C(N2CCOCC2)/C(=C\c2ccc(F)cc2)CC1	i	i	i	27*	7.7*	7.0%*	i	21%*	220%*	i	i	45*
Cc1ccc(CN=Cc2[nH]c3ccc(Br)c(Cl)c3c2O)cc1	-6.8*	i	i	i	i	i	i	48%*	nt	0.23*	i	i	MrgX1 ant reconf=i
COc1ccc(F)cc1S(=O)(=O)n1nc(C)cc1C	i	i	i	i	i	nt	nt	nt	nt	nt	nt	nt
O=C1CCCCCN1Sc1ccccc1	i	i	i	30*	i	nt	nt	nt	123%*	i	i	i
Cc1c(Cl)ccc2c1NC(=O)[C@]21N[C@@H](Cc2ccccc2)[C@H]2C(=O)N(c3ccc(F)cc3)C(=O)[C@H]21	i	i	i	27*	4.9*	27%*	i	20%*	i	i	i	i
CC(O)[C@H]1CNC(=O)C(=O)N1CCC12CC3CC(CC(C3)C1)C2 (some centres undefined)	i	i	i	i	i	nt	nt	nt	nt	nt	nt	nt
Cc1nn(-c2ccccc2)c2[nH]c(=O)c(CNCc3ccc4c(c3)OCO4)cc12	i	i	i	i	i	nt	nt	nt	nt	nt	nt	nt
CCOc1ccc(C(=O)NCc2ccc3c(c2)OCO3)cc1	i	i	i	i	i	nt	nt	nt	nt	nt	nt	nt
O=C(NC(CC(=O)N1CCN(c2ccc([N+](=O)[O-])cc2)CC1)c1ccccc1)c1ccccc1Cl (centres undefined)	i	i	i	i	i	nt	nt	nt	nt	nt	nt	nt
COc1ccc(OC)c(C2C=C(C34CC5CC(CC(C5)C3)C4)NC(=S)N2)c1 (centres undefined)	i	i	i	i	8.8*	14%*	i	i	nt	nt	nt	nt
COc1ccc(S(=O)(=O)/N=C2/NC(=O)/C(=C\c3cc(OC)c(OC)cc3[N+](=O)[O-])S2)cc1	i	i	i	i	i	i	i	i	nt	nt	nt	nt
O=C(NNC(=S)NC(=O)c1ccccc1[N+](=O)[O-])c1ccccc1O	i	i	i	i	i	nt	nt	nt	nt	nt	nt	nt
COc1cc(C2(c3ccc(O)c(OC)c3)C(=O)Nc3c(C)cc(Br)cc32)ccc1O	-4.6*	i	i	i	12*	43%*	i	25%*	nt	i	i	i	MrgX1 ant reconf=83%*
COc1ccc(-c2[nH]ncc2CN2CCCO2)cc1F	i	i	i	i	i	nt	nt	nt	nt	nt	nt	nt
COC(=O)c1sc(NC(=O)CSc2nc3cccnc3n2C2CCCCC2)nc1C	i	i	i	i	4.9*	9.5%*	i	i	nt	nt	nt	nt
CCOC(=O)[C@@H]1[C@H]2COc3ccccc3[C@@H]2N2C(=O)N(c3cccc(C)c3)C(=O)[C@]12C	-5.8*	i	i	i	i	i	i	i	nt	i	i	i	MrgX1 ant reconf=i
COc1cc(/C=C2/C(=O)NN(c3cccc(Cl)c3)C2=O)cc(OC)c1O	i	i	i	79*	i	nt	i	106%*	421%*	i	i	84*
CCOC(=O)C1=C(O)/C(=C\c2cccc(OC)c2)N=C1C	i	i	i	32*	14*	47%*	i	i	158%*	i	i	i
COc1ccc(CN=Cc2c(O)[nH]c3ccccc23)cc1	i	i	i	i	i	nt	nt	nt	nt	nt	nt	nt
Cc1ccc(NC(=O)CSC(N)=O)cc1Cl	-5*	i	i	i	6.1*	12%*	i	i	nt	i	i	i	MrgX1 ant reconf=85%*
COc1ccc(C(=O)CCN2CCc3cc(OC)c(OC)cc3C2)cc1	i	i	i	42*	i	nt	i	8.5%*	i	i	i	i
O=C(COC(=O)CCCNC(=O)c1ccc(Cl)cc1)Nc1cc(Cl)c(Cl)cc1Cl	i	i	i	i	i	nt	nt	nt	nt	nt	nt	nt
SMILES	MrgX1 antag	RGS4 pot	MrgX1 allo act	MrgX1 ag	RGS4 block	RGS4 inh valid	RGS4 uninduced	RGS4 inh ctr2	MrgX1 ag reconf	HEK293 Ca flux	HEK293 Ca counter	HEK293 Ca cntr2	others
O=C/C=C/c1c(-c2ccccc2)cc2oc3ccccc3cc1-2	i	i	i	35*	24*	16%*	i	i	nt	nt	nt	nt
COc1ccc(OC)c(-n2c(-c3cccc(C)c3)n[nH]c2=S)c1	i	i	i	i	i	nt	nt	nt	nt	nt	nt	nt
CCOC(=O)[C@@H]1[C@H]2COc3ccccc3[C@H]2N2C(=O)N(c3ccc(OC)cc3)C(=O)[C@]12C	-6.3*	i	i	i	i	i	i	i	nt	i	i	i	MrgX1 ant reconf=i
CCOC(=O)[C@@H]1[C@H]2COc3ccccc3[C@@H]2N2C(=O)N(c3cccc(Cl)c3)C(=O)[C@@]12C	i	i	i	i	i	i	i	i	nt	nt	nt	nt
Cc1cc(C)cc(CC2CC(=O)N(c3ccc([N+](=O)[O-])cc3)C2=O)c1 (centres undefined)	i	i	i	i	i	nt	nt	nt	nt	nt	nt	nt
COc1cccc(CNC(=O)CCC2CCCN(c3cc(C)nc(N)n3)C2)c1 (centres undefined)	i	i	i	30*	i	nt	nt	nt	i	i	i	i
